# Measurements reported in ChEMBL document CHEMBL1177802, “Novel semicarbazones based 2,5-disubstituted-1,3,4-oxadiazoles: one more step towards establishing four binding site pharmacophoric model hypothesis for anticonvulsant activity” (Bioorg Med Chem Lett, 2010).
# Active and inactive are the calls of the source.
# Columns and labels:
# Rattus norvegicus [1] = experiment: Increase in GABA level in Wistar rat medulla oblangata assessed per mg of tissue at 100 mg/kg, ip after 2 hrs; assay type: functional, Medulla oblongata; conditions: route intraperitoneal
# Outline: (§1)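 Rats given 100 mg/kg ip and killed by decapitation 2 h later. Midbrain, medulla oblongata and cerebellum are placed separately in ice-cold 80% ethanol and processed for GABA, expressed per 100 mg tissue. Reference drug clobazam is given at 30 mg/kg ip. Values are mean ± SEM of six rats.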
# Rattus norvegicus [2] = experiment: Increase in GABA level in Wistar rat midbrain assessed per mg of tissue at 100 mg/kg, ip after 2 hrs; assay type: functional; conditions: route intraperitoneal; outline: as §1
# Rattus norvegicus [3] = experiment: Increase in GABA level in Wistar rat cerebellum assessed per mg of tissue at 100 mg/kg, ip after 2 hrs; assay type: functional; conditions: route intraperitoneal; outline: as §1
# Rattus norvegicus [4] = experiment: Anticonvulsant activity against maximal electroshock-induced seizures in Wistar rat at 30 mg/kg, po after 2 hrs; assay type: functional, organism-based; set-up: dose 30 mg/kg
# Outline: (§2)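 Rats dosed orally at 30 mg/kg; maximal electroshock protection scored at 0.25, 0.5, 1, 2 and 4 h. Result is given as the number of protected rats out of four.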
# Mus musculus [5] = experiment: Anticonvulsant activity against maximal electroshock-induced seizures in ip dosed Swiss albino mouse assessed as minimum effective dose after 0.5 hrs; assay type: functional; conditions: read-out: MED
# Outline: (§3)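 Mice; compounds given ip at 30, 100 and 300 mg/kg and tested in the maximal electroshock seizure model at 0.5 and 4.0 h after dosing. Read-out is the minimal dose giving protection in half or more of the animals. Absence of activity is judged at the 300 mg/kg maximum.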
# Mus musculus [6] = experiment: Neurotoxicity in Swiss albino mouse at 300 mg/kg, ip after 0.5 hrs; assay type: toxicity, organism-based; set-up: dose 300 mg/kg, route intraperitoneal; conditions: in vivo
# Outline: (§4)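 Acute neurotoxicity by rotorod test in mice given 30, 100 and 300 mg/kg ip, assessed 0.5 and 4.0 h after dosing. Reported as the minimal dose producing the effect in half or more of the animals. Absence of activity is judged at the 300 mg/kg maximum.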
# Rattus norvegicus [7] = experiment: Anticonvulsant activity against maximal electroshock-induced seizures in Wistar rat at 30 mg/kg, po after 1 hr; assay type: functional, organism-based; set-up: dose 30 mg/kg; outline: as §2
# Mus musculus [8] = experiment: Anticonvulsant activity against subcutaneous pentylenetetrazole-induced seizures in ip dosed Swiss albino mouse assessed as minimum effective dose after 4 hrs; assay type: functional; conditions: read-out: MED
# Outline: (§5)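 Mice; subcutaneous pentylenetetrazole seizure screen after ip dosing at 30, 100 and 300 mg/kg, read 0.5 and 4.0 h post-dose. Scored as the lowest dose protecting at least half of the animals. Absence of activity is judged at the 300 mg/kg maximum.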
# Mus musculus [9] = experiment: Anticonvulsant activity against maximal electroshock-induced seizures in ip dosed Swiss albino mouse assessed as minimum effective dose after 4 hrs; assay type: functional; conditions: read-out: MED; outline: as §3
# Rattus norvegicus [10] = experiment: Neurotoxicity in Wistar rat at 30 mg/kg, po after 0.5 hrs; assay type: toxicity, organism-based; set-up: dose 30 mg/kg, route oral; conditions: in vivo
# Outline: (§6)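 Oral dosing in rats at 30 mg/kg, neurotoxicity (rotorod) scored at 0.25, 0.5, 1, 2 and 4 h post-administration. Counts are out of four rats per time point.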
# Rattus norvegicus [11] = experiment: Neurotoxicity in Wistar rat at 30 mg/kg, po after 4 hrs; assay type: toxicity, organism-based; set-up: dose 30 mg/kg, route oral; conditions: in vivo; outline: as §6
# Rattus norvegicus [12] = experiment: Neurotoxicity in Wistar rat at 30 mg/kg, po after 0.25 hrs; assay type: toxicity, organism-based; set-up: dose 30 mg/kg, route oral; conditions: in vivo; outline: as §6
# Rattus norvegicus [13] = experiment: Anticonvulsant activity against maximal electroshock-induced seizures in Wistar rat at 30 mg/kg, po after 0.25 hrs; assay type: functional, organism-based; set-up: dose 30 mg/kg; outline: as §2
# Mus musculus [14] = experiment: Neurotoxicity in Swiss albino mouse at 300 mg/kg, ip after 4 hrs; assay type: toxicity, organism-based; set-up: dose 300 mg/kg, route intraperitoneal; conditions: in vivo; outline: as §4
# Rattus norvegicus [15] = experiment: Neurotoxicity in Wistar rat at 30 mg/kg, po after 1 hr; assay type: toxicity, organism-based; set-up: dose 30 mg/kg, route oral; conditions: in vivo; outline: as §6
# Rattus norvegicus [16] = experiment: Anticonvulsant activity against subcutaneous strychnine-induced seizures in ip dosed Wistar rat assessed as minimum effective dose after 4 hrs; assay type: functional; conditions: read-out: MED
# Outline: (§7)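 Rats; subcutaneous strychnine-induced seizure model with compounds given intraperitoneally at 30, 100 and 300 mg/kg. Activity is checked at 0.5 h and 4.0 h and recorded as the minimal dose active in at least half of the animals. Absence of activity is judged at the 300 mg/kg maximum.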
# Mus musculus [17] = experiment: Anticonvulsant activity against subcutaneous pentylenetetrazole-induced seizures in Swiss albino mouse at 300 mg/kg, ip after 0.5 hrs; assay type: functional, organism-based; set-up: dose 300 mg/kg; outline: as §5
# Rattus norvegicus [18] = experiment: Anticonvulsant activity against subcutaneous strychnine-induced seizures in Wistar rat at 300 mg/kg, ip after 0.5 hrs; assay type: functional, organism-based; set-up: dose 300 mg/kg; outline: as §7
# Rattus norvegicus [19] = experiment: Anticonvulsant activity against maximal electroshock-induced seizures in Wistar rat at 30 mg/kg, po after 0.5 hrs; assay type: functional, organism-based; set-up: dose 30 mg/kg; outline: as §2
# Mus musculus [20] = experiment: Anticonvulsant activity against subcutaneous pentylenetetrazole-induced seizures in ip dosed Swiss albino mouse assessed as minimum effective dose after 0.5 hrs; assay type: functional; conditions: read-out: MED; outline: as §5
# Rattus norvegicus [21] = experiment: Neurotoxicity in Wistar rat at 30 mg/kg, po after 2 hrs; assay type: toxicity, organism-based; set-up: dose 30 mg/kg, route oral; conditions: in vivo; outline: as §6
# Mus musculus [22] = experiment: Neurotoxicity in ip dosed Swiss albino mouse assessed as minimum dose required to cause toxicity after 4 hrs; assay type: organism-based; conditions: in vivo; outline: as §4
# Rattus norvegicus [23] = experiment: Anticonvulsant activity against subcutaneous strychnine-induced seizures in ip dosed Wistar rat assessed as minimum effective dose after 0.5 hrs; assay type: functional; conditions: read-out: MED
# Outline: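 Rats given 30, 100 or 300 mg/kg ip and challenged with subcutaneous strychnine. Protection was read at 0.5 and 4.0 h after dosing. The value is the minimal dose that gave activity in half or more of the animals; no activity at 300 mg/kg was the highest-dose cut-off.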
# Mus musculus [24] = experiment: Anticonvulsant activity against subcutaneous pentylenetetrazole-induced seizures in Swiss albino mouse at 300 mg/kg, ip after 4 hrs; assay type: functional, organism-based; set-up: dose 300 mg/kg; outline: as §5
# Mus musculus [25] = experiment: Neurotoxicity in ip dosed Swiss albino mouse assessed as minimum dose required to cause toxicity after 0.5 hrs; assay type: organism-based; conditions: in vivo; outline: as §4
# Rattus norvegicus [26] = experiment: Increase in GABA level in Wistar rat cerebellum assessed per mg of tissue at 30 mg/kg, ip after 2 hrs; assay type: functional; conditions: route intraperitoneal
# Outline: (§8)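 Rats dosed ip, killed by decapitation 2 h after dosing. Midbrain, medulla oblongata and cerebellum were each placed separately in ice-cold 80% ethanol and processed for GABA by a previously reported method. GABA was expressed per 100 mg tissue. Values are the mean ± SEM of six rats, compared with an untreated control group.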
# Rattus norvegicus [27] = experiment: Increase in GABA level in Wistar rat medulla oblangata assessed per mg of tissue at 30 mg/kg, ip after 2 hrs; assay type: functional, Medulla oblongata; conditions: route intraperitoneal; outline: as §8
# Rattus norvegicus [28] = experiment: Increase in GABA level in Wistar rat midbrain assessed per mg of tissue at 30 mg/kg, ip after 2 hrs; assay type: functional; conditions: route intraperitoneal
SMILES,Activity (Rattus norvegicus [1]) [µg],Activity (Rattus norvegicus [2]) [µg],Activity (Rattus norvegicus [3]) [µg],Activity (Rattus norvegicus [4]),minimal effective dose (Mus musculus [5]) [mg/kg],Activity (Mus musculus [6]),Activity (Rattus norvegicus [7]),minimal effective dose (Mus musculus [8]) [mg/kg],minimal effective dose (Mus musculus [9]) [mg/kg],Activity (Rattus norvegicus [10]),Activity (Rattus norvegicus [11]),Activity (Rattus norvegicus [12]),Activity (Rattus norvegicus [13]),Activity (Mus musculus [14]),Activity (Rattus norvegicus [15]),minimal effective dose (Rattus norvegicus [16]) [mg/kg],MED (Mus musculus [17]),MED (Rattus norvegicus [18]),Activity (Rattus norvegicus [19]),Activity (Rattus norvegicus [21]),further results
C/C(=N/NC(=O)Nc1nnc(COc2ccc3ccccc3c2)o1)c1ccc([N+](=O)[O-])cc1,40.42,45.5,27.56,inactive,100,Non-toxic,inactive,300,300,Non-toxic,Non-toxic,Non-toxic,inactive,Non-toxic,Non-toxic,300,inactive,inactive,,,
O=C(N/N=C(/c1ccccc1)c1ccc([N+](=O)[O-])cc1)Nc1nnc(COc2ccc3ccccc3c2)o1,46.62,67.72,29.75,inactive,100,Non-toxic,inactive,300,300,Non-toxic,Non-toxic,Non-toxic,inactive,Non-toxic,Non-toxic,300,,inactive,inactive,Non-toxic,minimal effective dose (Mus musculus [20]): 100 mg/kg
O=C(N/N=C\c1ccc(O)cc1)Nc1nnc(COc2ccc3ccccc3c2)o1,35.48,53.77,28.53,inactive,100,,,,300,Non-toxic,,Non-toxic,inactive,,Non-toxic,300,inactive,,inactive,Non-toxic,Activity (Mus musculus [22]): 100 mg/kg; minimal effective dose (Rattus norvegicus [23]): 100 mg/kg; MED (Mus musculus [24]): inactive; Activity (Mus musculus [25]): 100 mg/kg
CN1C(=O)CC(=O)N(c2ccccc2)c2cc(Cl)ccc21 [CLOBAZAM],,,,,,,,,,,,,,,,,,,,,Activity (Rattus norvegicus [26]): 35.44 µg; Activity (Rattus norvegicus [27]): 47.53 µg; Activity (Rattus norvegicus [28]): 69.51 µg
